Measured values from article PMC4410366 (Biochemistry, 2015).
“Also recorded” adds a separate entry of the source. Like-named read-outs stand apart in the source and are kept apart here. Each block holds one compound with its values, some of them ahead of it.

Tests used:
recombinant murine iNOS [1] = molecular target: T1, recombinant murine iNOS (Mus musculus, UniProt P29477); test: Hemoglobin assay for iNOS activity; assay type: biochemical; conditions: different concentrations of inhibitor and L-arginine
iNOS heme cofactor [2] = molecular target: T2, iNOS heme cofactor (Mus musculus, UniProt P29477); conditions: LC-electrospray MS and HPLC; cited from earlier work
recombinant murine iNOS [3] = molecular target: T1, recombinant murine iNOS; conditions: cited from earlier work
iNOS dimer = iNOS dimer (Mus musculus, UniProt P29477); test: LT-PAGE assay of iNOS dimer/monomer after inactivation; assay type: biochemical, murine; conditions: native iNOS control 65 ± 5
iNOS heme cofactor [4] = molecular target: T2, iNOS heme cofactor; test: HPLC and LC/MS determination of heme and biliverdin after treatment of iNOS; assay type: biochemical, murine; conditions: for Biliverdin formation: HPLC with UV or MS detection; for Heme loss: qualitative
Procedure, shortened: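 After iNOS treatment with test compound, biliverdin is analysed by LC/MS with diode-array detection at 401 nm. Column is C18 reversed-phase, with water and acetonitrile each containing 0.1% TFA, at 1.0 mL/min. Solvent B rises linearly from 40% to 60% over 10 min, then returns to 40% within 2 min and holds 3 min.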

recombinant murine iNOS [5] = molecular target: T1, recombinant murine iNOS; test: HPLC / LC/MS of amino acid metabolites from inactivation mixtures; assay type: biochemical; conditions: OPA/MCE derivatization HPLC
Procedure, shortened: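 E. coli-expressed murine iNOS is incubated with test compound (2 mM stock), NADPH (39 mM stock), H4B (8 mM stock), catalase and glycerol in Hepes 100 mM pH 7.4 for 3 h at 37 °C. Aliquots are derivatised with o-phthalaldehyde/2-mercaptoethanol (20:1 v/v). Separation is C18 reversed-phase HPLC, 50 mM sodium acetate pH 5.9 to 80% methanol gradient, 1.0 mL/min, detection at 340 nm.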

recombinant murine iNOS [6] = molecular target: T1, recombinant murine iNOS; test: Irreversible inhibition kinetics; assay type: biochemical; conditions: for Ki: Kitz and Wilson; for Inactivation (irreversible inhibition) of iNOS: qualitative
recombinant murine iNOS [7] = molecular target: T1, recombinant murine iNOS; test: Determination of substrate activity; assay type: biochemical; conditions: up to 2 mM
Procedure, shortened: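 Recombinant murine iNOS expressed in E. coli. NO output is read as oxyhemoglobin oxidised to metHb, by absorbance change at 401 nm over the first 60 s at 37 °C. The mix holds NADPH 100 µM, oxyHb 0.125 mg/mL and tetrahydrobiopterin 10 µM in 100 mM Hepes pH 7.4. Test compound is tested up to 2 mM. The reaction starts on adding enzyme.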

NOS = conditions: cited from earlier work

T1 sequence (P29477 whole entry): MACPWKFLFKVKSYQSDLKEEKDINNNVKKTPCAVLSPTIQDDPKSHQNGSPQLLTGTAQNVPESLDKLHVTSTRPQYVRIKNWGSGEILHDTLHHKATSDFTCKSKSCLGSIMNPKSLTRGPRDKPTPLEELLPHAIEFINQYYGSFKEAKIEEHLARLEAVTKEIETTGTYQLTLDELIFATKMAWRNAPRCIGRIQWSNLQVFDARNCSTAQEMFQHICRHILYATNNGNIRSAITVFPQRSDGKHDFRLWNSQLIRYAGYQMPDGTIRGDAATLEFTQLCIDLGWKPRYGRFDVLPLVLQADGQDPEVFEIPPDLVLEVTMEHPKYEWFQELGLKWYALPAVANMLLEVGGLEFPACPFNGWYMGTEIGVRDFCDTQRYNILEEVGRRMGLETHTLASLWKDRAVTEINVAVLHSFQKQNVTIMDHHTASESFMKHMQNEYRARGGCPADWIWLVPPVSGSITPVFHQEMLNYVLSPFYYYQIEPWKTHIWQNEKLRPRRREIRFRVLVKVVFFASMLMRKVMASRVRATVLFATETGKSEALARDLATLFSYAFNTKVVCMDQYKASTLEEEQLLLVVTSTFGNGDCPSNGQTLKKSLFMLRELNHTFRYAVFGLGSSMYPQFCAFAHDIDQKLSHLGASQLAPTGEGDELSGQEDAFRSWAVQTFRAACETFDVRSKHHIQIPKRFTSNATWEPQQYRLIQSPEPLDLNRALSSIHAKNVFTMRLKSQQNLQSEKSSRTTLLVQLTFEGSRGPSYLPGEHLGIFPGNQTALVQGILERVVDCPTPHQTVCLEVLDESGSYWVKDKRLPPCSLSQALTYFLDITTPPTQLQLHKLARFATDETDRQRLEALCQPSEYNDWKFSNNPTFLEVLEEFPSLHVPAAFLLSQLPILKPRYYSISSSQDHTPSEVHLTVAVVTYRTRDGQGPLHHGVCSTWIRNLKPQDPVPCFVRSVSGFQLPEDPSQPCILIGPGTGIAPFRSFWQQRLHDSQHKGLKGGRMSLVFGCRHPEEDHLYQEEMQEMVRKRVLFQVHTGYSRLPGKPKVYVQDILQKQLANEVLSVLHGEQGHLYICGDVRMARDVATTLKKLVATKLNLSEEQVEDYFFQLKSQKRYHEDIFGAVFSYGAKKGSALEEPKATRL

Inhibition type (recombinant murine iNOS [1]): competitive | % iNOS Dimer remaining after inactivation (iNOS dimer): 51 ± 4%
SMILES: CC(=N)NCCC[C@H](N)C(=O)O [Compound 4, N^5-(1-iminoethyl)-L-ornithine]
Conversion of active site heme in iNOS to biliverdin (iNOS heme cofactor [2]): convert the active site heme in iNOS to biliverdin IXα | Inactivation of iNOS (recombinant murine iNOS [3]): time-, concentration-, and NADPH-dependent iNOS inactivator

Heme lost by incubation with iNOS (iNOS heme cofactor [4]): < 5% | Heme loss (iNOS heme cofactor [4]): No apparent heme loss | kinact/KI (recombinant murine iNOS [6]; iNOS inactivation): 5.17 ± 0.467 M⁻¹ s⁻¹ | kinact (recombinant murine iNOS [6]; iNOS inactivation, 37 °C): 0.0743 ± 0.0073 min⁻¹ | Ki (recombinant murine iNOS [6]; iNOS inactivation): 243 ± 31.4 µM | % iNOS Dimer remaining after inactivation (iNOS dimer): 46 ± 2% | Substrate activity (NO generation / products) (recombinant murine iNOS [7]): no nitric oxide was formed
SMILES: CCC(=N)NCCC[C@H](N)C(=O)O [Compound 8]
Biliverdin formation (iNOS heme cofactor [4]): No apparent heme loss or biliverdin formation; also recorded: no biliverdin could be detected | Metabolites from inactivation of iNOS (recombinant murine iNOS [5]): none was detected; also recorded: no 22 was observed | Inactivation (irreversible inhibition) of iNOS (recombinant murine iNOS [6]): inactivators; also recorded: irreversible inhibitors; also recorded: weak irreversible inhibition; also recorded: time-, concentration-, and NADPH-dependent inhibitor

SMILES: CN=C(NC)NCCCC(N)C(=O)O (stereo not shown) [Compound 6b, N^ω,N’^ω-dimethylarginine]
NOS inhibition (NOS): inactive

Inactivation (irreversible inhibition) of iNOS (recombinant murine iNOS [6]): No inactivation was observed
SMILES: CC(C)C(=N)NCCC[C@H](N)C(=O)O [Compound 10]

Substrate activity (NO generation / products) (recombinant murine iNOS [7]): does not act as a substrate
SMILES: N=CNCCC[C@H](N)C(=O)O [Compound 7]
Inactivation (irreversible inhibition) of iNOS (recombinant murine iNOS [6]): does not act as a substrate or as an inactivator; also recorded: did not inactivate iNOS

Heme lost by incubation with iNOS (iNOS heme cofactor [4]): < 5% | Heme loss (iNOS heme cofactor [4]): No apparent heme loss | Metabolites from inactivation of iNOS (recombinant murine iNOS [5]): none was detected | kinact/KI (recombinant murine iNOS [6]; iNOS inactivation): 3.3 ± 0.16 M⁻¹ s⁻¹ | kinact (recombinant murine iNOS [6]; iNOS inactivation, 37 °C): 0.131 ± 0.0095 min⁻¹ | Ki (recombinant murine iNOS [6]; iNOS inactivation): 674 ± 80 µM | % iNOS Dimer remaining after inactivation (iNOS dimer): 47 ± 5% | Substrate activity (NO generation / products) (recombinant murine iNOS [7]): no nitric oxide was formed
SMILES: CCCC(=N)NCCC[C@H](N)C(=O)O [Compound 9]
Biliverdin formation (iNOS heme cofactor [4]): No apparent heme loss or biliverdin formation; also recorded: no biliverdin could be detected | Inactivation (irreversible inhibition) of iNOS (recombinant murine iNOS [6]): inactivators; also recorded: irreversible inhibitors; also recorded: weak irreversible inhibition

SMILES: CN=C(NC)NCCCC(N)C(=O)O (stereo not shown) [Compound 6a, N^ω, N^ωω-dimethylarginine]
NOS inhibition (NOS): endogenous NOS inhibitor

SMILES: CC(=N)NCc1cccc(CN)c1 [Compound 1400W, N-(3-(aminomethyl)benzyl)acetamidine]
Conversion of active site heme in iNOS to biliverdin (iNOS heme cofactor [2]): convert the active site heme in iNOS to biliverdin IXα

kinact (recombinant murine iNOS [6]): 0.073 min⁻¹ | kinact/KI (recombinant murine iNOS [6]): 4.42 M⁻¹ s⁻¹ | H/D ratio of KI (recombinant murine iNOS [6]; 8 versus 26): 0.884 ± 0.068 | Inactivation (irreversible inhibition) of iNOS (recombinant murine iNOS [6]): inactivated iNOS
SMILES: [2H]C([2H])([2H])C([2H])([2H])C(=N)NCCC[C@H](N)C(=O)O [Compound 26, (S)-2-amino-5-(propanimidamido-2,2,3,3,3-d5)pentanoic acid]
